Assays:
[1] = system: Mus musculus; experiment: Acute toxicity in albino mouse assessed as effect on general behavioral profile at 2000 mg/kg, po measured for 3 hrs; type: organism-based; set-up: dose 2000 mg/kg, route oral; details: in vivo
Procedure, shortened: (§1)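 OECD guideline test. Albino mice of either sex, 20–25 g, six per group, fasted 24 h with water ad libitum. Compounds suspended in 0.5% aqueous sodium CMC and given orally in increasing doses of 10, 20, 100, 200, 1000 and 2000 mg/kg b.w. Animals watched continuously for 3 h for general behavioural, neurological and autonomic profiles, then every 30 min for 3 h, then up to 24 h or until death.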

[2] = system: Mus musculus; experiment: Acute toxicity in albino mouse assessed as effect on neurological profile at 2000 mg/kg, po measured for 3 hrs; type: organism-based; set-up: dose 2000 mg/kg, route oral; details: in vivo; procedure, shortened: as §1
[3] = system: Mus musculus; experiment: Acute toxicity in albino mouse assessed as effect on autonomic profile at 2000 mg/kg, po measured for 3 hrs; type: organism-based; set-up: dose 2000 mg/kg, route oral; details: in vivo; procedure, shortened: as §1
[4] = system: Mus musculus; experiment: Acute toxicity in albino mouse assessed as mortality at 2000 mg/kg, po measured continuously for 3 hrs followed by every 30 mins for next 3 hrs up to 24 hrs; type: organism-based; set-up: dose 2000 mg/kg, route oral; details: in vivo; procedure, shortened: as §1
[5] = system: Rattus norvegicus; experiment: Acute antiinflammatory activity in albino rat assessed as inhibition of carrageenan-induced paw edema at 10 mg/kg, po administered 1 hr followed by carrageenan challenge measured at 2 hrs by plethysmometric analysis relative to control; type: functional
Procedure, shortened: (§2)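 Male albino rats (170–220 g), fasted ≥12 h with water, six per group. Oral dosing in 0.5% sodium CMC (control 1 ml vehicle), then 1 h later subplantar 0.05 ml of 1% carrageenan into left hind footpad. […] Mean ± SEM, ANOVA/Dunnett.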

[6] = system: Rattus norvegicus; experiment: Acute antiinflammatory activity in albino rat assessed as inhibition of carrageenan-induced paw edema at 10 mg/kg, po administered 1 hr followed by carrageenan challenge measured at 4 hrs by plethysmometric analysis relative to control; type: functional; procedure, shortened: as §2
[7] = system: Mus musculus; experiment: Analgesic activity in albino mouse assessed as protection against glacial acetic acid-induced writhing at 10 mg/kg, po administered 0.5 hrs followed by glacial acetic acid challenge measured for 15 mins relative to control; type: functional
Procedure, shortened: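 Mice (20–25 g) pre-screened 24 h earlier with i.p. 10 ml/kg 0.6% glacial acetic acid; only responders used. Oral dosing as suspension in 0.5% sodium CMC 30 min before acetic acid challenge. Writhing episodes counted for 15 min; group means versus vehicle control; ANOVA with Dunnett test.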

[8] = system: Rattus norvegicus; experiment: Antipyretic activity in albino rat assessed as yeast-induced pyrexia at 10 mg/kg, po measured at 1 hr by telethermometer (reference value: 38.26 degC); type: functional
Procedure, shortened: (§3)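 Male albino rats (170–230 g) given s.c. 2.5 ml 20% aqueous baker's yeast; rectal temperature by telethermometer before and at 18 h (taken as 0 h). Rats with 1–2 °C rise, six per group, dosed orally 30 min later (control 1 ml 0.5% sodium CMC). Temperature recorded hourly to 5 h; temperature index = sum of mean changes from 0 h.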

[9] = system: Rattus norvegicus; experiment: Antipyretic activity in albino rat assessed as yeast-induced pyrexia at 10 mg/kg, po measured at 2 hrs by telethermometer (reference value: 38.20 degC); type: functional; procedure, shortened: as §3
[10] = system: Rattus norvegicus; experiment: Antipyretic activity in albino rat assessed as yeast-induced pyrexia at 10 mg/kg, po measured at 3 hrs by telethermometer (reference value: 38.11 degC); type: functional; procedure, shortened: as §3
[11] = system: Rattus norvegicus; experiment: Antipyretic activity in albino rat assessed as yeast-induced pyrexia at 10 mg/kg, po measured at 4 hrs by telethermometer (reference value: 38 degC); type: functional; procedure, shortened: as §3
[12] = system: Rattus norvegicus; experiment: Antipyretic activity in albino rat assessed as yeast-induced pyrexia at 10 mg/kg, po measured at 5 hrs by telethermometer (reference value: 37.89 degC); type: functional; procedure, shortened: as §3
[13] = system: Rattus norvegicus; experiment: Antipyretic activity in albino rat assessed as decrease in yeast-induced pyrexia by measuring temperature index at 10 mg/kg, po measured over 5 hrs by telethermometer (reference value: 1.04 degC); type: functional; procedure, shortened: as §3
[14] = system: Rattus norvegicus; experiment: Ulcerogenic activity in albino rat stress model assessed as ulcer index at 10 mg/kg, po after 7 hrs; type: toxicity, organism-based; set-up: dose 10 mg/kg, route oral; details: in vivo
Procedure, shortened: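 Albino rats of either sex (170–250 g), six per group, starved 48 h with water, dosed orally 10 mg/kg in sodium CMC; killed 7 h later. Stomach opened along greater curvature and everted; lesions counted in five size classes (pinpoint to >4 mm) to give ulcer index, reported as min–max range.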

[15] = molecular target: T1, Prostaglandin G/H synthase 1 (Ovis aries) (UniProt P05979); experiment: Inhibition of ovine COX1 peroxidase activity assessed as reduction of PGG2 to PGH2 by measuring oxidized TMPD level at 10 ug/ml by colorimetric assay relative to control
T1 sequence (whole entry): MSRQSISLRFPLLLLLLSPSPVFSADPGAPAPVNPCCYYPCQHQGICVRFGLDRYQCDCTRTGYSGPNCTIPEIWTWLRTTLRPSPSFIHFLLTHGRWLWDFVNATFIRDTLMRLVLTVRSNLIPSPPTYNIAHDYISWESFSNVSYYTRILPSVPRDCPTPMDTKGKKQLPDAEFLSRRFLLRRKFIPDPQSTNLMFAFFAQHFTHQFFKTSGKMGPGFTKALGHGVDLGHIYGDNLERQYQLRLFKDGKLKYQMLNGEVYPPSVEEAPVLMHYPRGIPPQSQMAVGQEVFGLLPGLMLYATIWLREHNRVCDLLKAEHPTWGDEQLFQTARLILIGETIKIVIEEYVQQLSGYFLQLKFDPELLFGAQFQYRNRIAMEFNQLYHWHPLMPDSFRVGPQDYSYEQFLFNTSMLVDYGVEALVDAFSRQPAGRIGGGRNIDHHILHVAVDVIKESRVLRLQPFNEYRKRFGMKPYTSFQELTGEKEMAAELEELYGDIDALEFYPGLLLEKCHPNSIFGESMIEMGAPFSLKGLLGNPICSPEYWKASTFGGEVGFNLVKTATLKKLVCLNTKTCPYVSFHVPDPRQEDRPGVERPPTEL

[16] = molecular target: T2, Prostaglandin G/H synthase 1 (Ovis aries, UniProt P05979); experiment: Inhibition of ovine COX1 peroxidase activity assessed as reduction of PGG2 to PGH2 by measuring oxidized TMPD level by colorimetric assay
T2 sequence (P05979 whole entry): T1 sequence (whole entry)

SMILES | Activity [1] | Activity [2] | Activity [3] | Activity [4] | inhibition in vivo at 10 mg/kg [5] [%] | inhibition in vivo at 10 mg/kg [6] [%] | Activity [7] [%] | T [8] [°C] | T [9] [°C] | T [10] [°C] | T [11] [°C] | T [12] [°C] | T [13] [°C] | UI [14] | inhibition [15] [%] | IC50 [16] [µM]
CC1CCCCN1Cn1nc(Cc2ccccc2Nc2c(Cl)cccc2Cl)oc1=S (centres undefined) | Non-toxic | Non-toxic | Non-toxic | Non-toxic | 39.4 | 36.6 | – | – | – | – | – | – | – | – | – | –
CN1CCN(Cn2nc(Cc3ccccc3Nc3c(Cl)cccc3Cl)oc2=S)CC1 | Non-toxic | Non-toxic | Non-toxic | Non-toxic | 65.1 | 64.5 | 77.6 | 37.72 | 37.94 | 37.8 | 37.44 | 37.2 | 2.81 | 2.3 | 35.2 | > 50
S=c1oc(Cc2ccccc2Nc2c(Cl)cccc2Cl)nn1CN1CCNCC1 | Non-toxic | Non-toxic | Non-toxic | Non-toxic | 51.4 | 56.5 | 75.9 | – | – | – | – | – | – | – | 43.2 | > 50
S=c1oc(Cc2ccccc2Nc2c(Cl)cccc2Cl)nn1CNc1ccccc1Cl | Non-toxic | Non-toxic | Non-toxic | Non-toxic | 59.4 | 61.3 | 77.6 | 37.74 | 37.77 | 37.36 | 37.06 | 37.11 | 3.06 | 3.2 | 27.8 | > 50
CC(C(=O)O)c1ccc(-c2ccccc2)c(F)c1 (centres undefined) [FLURBIPROFEN] | – | – | – | – | – | – | – | – | – | – | – | – | – | 5.9 | – | –
CCN1CCN(Cn2nc(Cc3ccccc3Nc3c(Cl)cccc3Cl)oc2=S)CC1 | Non-toxic | Non-toxic | Non-toxic | Non-toxic | 63.1 | 68.9 | 81 | 39.2 | 38.3 | 37.9 | 37.7 | 37.1 | 6.6 | 1.9 | 28.4 | > 50
S=c1oc(Cc2ccccc2Nc2c(Cl)cccc2Cl)nn1CN1CCCCC1 | Non-toxic | Non-toxic | Non-toxic | Non-toxic | 48.3 | 45.9 | 74.1 | – | – | – | – | – | – | – | 30.9 | > 50
S=c1oc(Cc2ccccc2Nc2c(Cl)cccc2Cl)nn1CNc1cccc(Cl)c1 | Non-toxic | Non-toxic | Non-toxic | Non-toxic | 71.8 | 74.4 | 82.2 | 38.9 | 38.6 | 38.1 | 37.8 | 37.2 | 5.4 | 2.1 | 25 | > 50
